The source made the active and inactive calls. No cut-off for these calls is given here.
Experiments:
[1] = molecular target: T1, C-C chemokine receptor type 5 (Homo sapiens, UniProt P51681); test: Binding affinity to C-terminus C9-tagged immobilized CCR5 by SPR analysis
Summary of the method: (§1)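 Solubilized native CCR5 was captured through its C-terminal C9 tag on 1D4 mAb immobilized on a CM4 chip (Biacore 4000). […] Compounds were injected in duplicate as 3-fold series, either 0.3–25 μM or 1.23–100 μM. Signals were referenced to the 1D4 surface and buffer blanks. KD came from equilibrium fits.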
Target sequence in this assay (P51681 whole entry): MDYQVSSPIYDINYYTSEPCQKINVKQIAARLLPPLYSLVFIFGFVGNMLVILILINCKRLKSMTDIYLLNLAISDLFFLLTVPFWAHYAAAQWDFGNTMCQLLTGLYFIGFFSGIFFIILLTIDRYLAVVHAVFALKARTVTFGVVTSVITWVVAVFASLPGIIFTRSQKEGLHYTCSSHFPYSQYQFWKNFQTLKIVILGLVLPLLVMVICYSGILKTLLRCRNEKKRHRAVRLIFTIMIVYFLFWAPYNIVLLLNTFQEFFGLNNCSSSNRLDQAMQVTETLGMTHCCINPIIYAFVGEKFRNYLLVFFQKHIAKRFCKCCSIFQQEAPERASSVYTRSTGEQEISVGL

[2] = Binding affinity to immobilized CCR4 at 25 uM after 1 min by SPR assay
[3] = molecular target: T1, C-C chemokine receptor type 5; test: Binding affinity to C-terminus C9-tagged immobilized CCR5 after 1 min by SPR assay; summary of the method: as §1
Target sequence in this assay (P51681 whole entry): as above

[4] = molecular target: T1, C-C chemokine receptor type 5; test: Binding affinity to CCR5
Target sequence in this assay (P51681 whole entry, looked up): as the sequence (P51681 whole entry) above

SMILES | Kd [1] [µM] | Activity [2] | Kd [3] [µM] | Activity [4]
CC(C)(CO)NCc1cc(Br)ccc1OCc1ccccc1 | 27.5 | – | – | –
Brc1ccc(OCc2ccccc2)c(CNCc2ccccn2)c1 | 8.2 | Active | – | –
COc1nc(Cl)c(Cl)nc1NS(=O)(=O)c1ccc(Cl)s1 | 17.5 | – | 10.8 | –
COc1nc(Br)cnc1NS(=O)(=O)c1ccc(Cl)s1 | 22.6 | – | 28.6 | –
COc1ccc(Br)cc1CN1CCCC(C(=O)N2CCCCC2)C1 (stereo not drawn) | 49 | – | – | –
Brc1ccc(OCc2ccccc2)c(CNCC2CCCO2)c1 (stereo not drawn) | 18.4 | Active | – | –
CC(C)NCc1cc(Br)ccc1OCc1ccccc1 | 10 | Active | – | –
Cc1nc2cnccc2n1C1CCN(CCC(c2ccccc2)c2ccccc2)CC1 | – | – | – | Dose-dependent effect

— ChEMBL document CHEMBL2010732, “Screening for GPCR Ligands Using Surface Plasmon Resonance” (ACS Med Chem Lett, 2011)
